From PubChem BioAssay
Many of the other results were omitted from the sample, so hits are more common in it than they were.
PKD1 inh: blocks activity of human protein kinase D1 | Q15139 | 200,000 tested, 0.056% active | PKD1 kinase fluorescence polarization assay | inhibition, % (test concentration not listed)
Lmaj promast: Leishmania major promastigote growth inhibition; Leishmania major promastigotes, resazurin fluorescence viability; AID 1063; inhibition, % at 10 µM; 200,000 tested, 9% active;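 further: promastigotes grown with compound for 44 hours at 28 °C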
ABCG2 inh: inhibitors of human ABCG2 transporter, ABCB1 counter-screen; Q9UNQ0; IgMXP3 cells, JC-1 efflux, flow cytometry; inhibition, % at 6.6 µM; 190,000 tested, 0.1% active; AID 1325;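 active means inhibition above 80%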;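 further: 0% = DMSO and 100% = nicardipine control wells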
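Measure – % inhibition of efflux relative to nicardipine and DMSO · Test system – ABCG2 IgMXP3 and barcoded ABCB1 CCRF-Adr cell mix · Control set – nicardipine as high control, DMSO as low control · Compound – one concentration, 6.6 µM final · Signal – flow cytometry of retained JC-1 fluorescence · Timing – 10 min exposure at 25 °C with rotation, no wash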
ABCB1 block: human ABCB1 inhibition, ABCG2 as counter-screen; P08183; CCRF-Adr cells, JC-1 efflux, flow cytometry; inhibition, % at 6.6 µM; 190,000 tested, 0.067% active; in the data active means inhibition above about 40%;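 further: 0% = vehicle and 100% = reference inhibitor; higher value means more JC-1 retained so stronger ABCB1 efflux block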
Target sequence (P08183 whole entry, looked up): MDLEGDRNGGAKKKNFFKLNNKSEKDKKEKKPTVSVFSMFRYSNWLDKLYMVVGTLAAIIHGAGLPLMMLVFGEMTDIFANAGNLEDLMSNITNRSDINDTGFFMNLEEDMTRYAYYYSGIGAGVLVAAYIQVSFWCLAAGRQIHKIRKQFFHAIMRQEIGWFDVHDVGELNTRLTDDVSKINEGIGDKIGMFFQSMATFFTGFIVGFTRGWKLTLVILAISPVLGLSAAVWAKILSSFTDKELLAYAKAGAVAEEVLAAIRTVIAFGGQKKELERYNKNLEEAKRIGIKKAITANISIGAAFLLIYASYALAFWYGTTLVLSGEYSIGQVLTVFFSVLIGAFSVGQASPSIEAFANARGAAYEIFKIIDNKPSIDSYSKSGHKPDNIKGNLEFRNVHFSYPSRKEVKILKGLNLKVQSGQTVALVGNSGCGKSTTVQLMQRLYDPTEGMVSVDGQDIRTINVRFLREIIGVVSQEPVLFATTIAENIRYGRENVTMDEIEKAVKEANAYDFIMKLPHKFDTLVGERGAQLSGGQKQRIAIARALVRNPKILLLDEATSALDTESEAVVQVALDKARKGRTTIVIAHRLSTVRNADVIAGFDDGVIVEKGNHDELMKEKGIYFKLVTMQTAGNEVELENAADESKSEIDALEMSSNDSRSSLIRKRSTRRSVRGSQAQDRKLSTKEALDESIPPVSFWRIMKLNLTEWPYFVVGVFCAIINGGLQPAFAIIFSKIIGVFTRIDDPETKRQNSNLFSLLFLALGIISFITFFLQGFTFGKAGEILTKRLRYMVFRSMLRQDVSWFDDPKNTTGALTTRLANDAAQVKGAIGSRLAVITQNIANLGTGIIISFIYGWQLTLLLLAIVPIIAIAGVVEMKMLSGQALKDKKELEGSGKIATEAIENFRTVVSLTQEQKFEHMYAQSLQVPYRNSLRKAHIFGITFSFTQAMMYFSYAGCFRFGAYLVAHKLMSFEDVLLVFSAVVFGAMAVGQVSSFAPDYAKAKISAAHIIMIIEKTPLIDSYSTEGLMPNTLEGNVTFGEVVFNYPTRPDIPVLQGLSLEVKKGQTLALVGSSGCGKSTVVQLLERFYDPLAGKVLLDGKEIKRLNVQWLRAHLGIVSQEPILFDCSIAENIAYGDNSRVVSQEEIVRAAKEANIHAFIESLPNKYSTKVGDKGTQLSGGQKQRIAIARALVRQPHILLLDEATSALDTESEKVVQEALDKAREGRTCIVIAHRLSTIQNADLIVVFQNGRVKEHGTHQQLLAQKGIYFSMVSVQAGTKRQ
GSH fluor: compound fluoresces at 488/530 nm on GSH beads; GSH beads flow cytometry, compound fluorescence 488/530 nm; active compounds read high; fluorescence (KMESF) at 10 µM; 190,000 tested, 0.25% active; in the data active means fluorescence above about 89;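 further: glutathione beads carrying GST-tagged Bcl family fusion proteins plus one bare bead set; values are compound well signal with DMSO vehicle wells as background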
Avidin fluor: avidin bead compound fluorescence profile; 220,000 tested, 0.38% active; Avidin beads, compound fluorescence 488/530 nm, flow cytometry; active compounds read high; fluorescence (KMESF) at 10 µM; in the data active means fluorescence above about 47
Active calls of the source: *; · = not tested or not shown. Unless noted, no stated cut-off is given here; in the data, active means inhibition above about 50%; inactive means the rest.

SMILES | PKD1 inh | Lmaj promast | ABCG2 inh | ABCB1 block | GSH fluor | Avidin fluor
CCOc1ccccc1NC(=O)C(OC(=O)c1cc(C)oc1C)c1ccccc1 (configuration not stated) | -0.6 | 85.4* | -2.1 | -0.3 | 6 | 6
O=C(/C=C/c1ccc(S(=O)(=O)N2CCOCC2)cc1)NCc1ccccc1Cl | -4.2 | 79.6* | -2.8 | 1.2 | 9 | 14
CC(=O)C1=C(O)C(=O)N(Cc2cccnc2)C1c1ccc(Cl)cc1 (configuration not stated) | -5.5 | -8.2 | 0.1 | -0.2 | 16 | 21
CC12CCC(C(=O)Nc3nc4ccc(Br)cc4s3)(OC1=O)C2(C)C (configuration not stated) | 2.2 | 24.2 | 12.6 | -0.1 | 13 | 12
Cc1cc(=O)[nH]c(CN2CCC(c3ccccc3)CC2)n1 | -4.1 | -4.6 | 1.2 | 0.0 | 17 | 10
COc1ccc(NC(=O)CN(C2CCCCC2)S(C)(=O)=O)cc1Cl | 2.0 | 3.2 | 3.4 | 1.2 | 36 | 5
CN1CCN(c2nc3ccccc3nc2C(C#N)C(=O)OC2CCCCC2)CC1 (configuration not stated) | 7.8 | 89.7* | 28.4 | 8.5 | 15 | 13
CCCNC(=O)NC(=O)CSc1ccc2c(c1)OCCO2 | 0.5 | -1.6 | 3.0 | 2.6 | 16 | 4
Cc1ccc2[nH]c(=O)c(C(c3nnnn3Cc3ccccc3)N3CCc4ccccc43)cc2c1 (configuration not stated) | -4.5 | 74.0* | 4.7 | 3.0 | 44 | 11
O=C(NCCSCc1c(F)cccc1Cl)c1ccc(CN2CCOCC2)cc1 | 1.2 | 80.2* | 7.2 | · | 13 | 5
O=C(CCc1nnc(COc2ccccc2)o1)NCc1ccc(Cl)s1 | 0.2 | -0.3 | -0.2 | 0.0 | 17 | 6
O=C(CSc1nnc(-c2c[nH]c3ccccc23)o1)N(Cc1ccccc1)c1ccc(F)cc1 | -1.5 | 64.3* | 33.5 | 2.9 | 24 | 29
c1ccc(Nc2nc(-c3cccs3)cs2)nc1 | -2.8 | 8.0 | 18.2 | -0.1 | 22 | 24
COCCN(C(=S)Nc1ccc(C)cc1C)C(C)c1cccs1 (configuration not stated) | -0.1 | 40.8 | 22.3 | -0.8 | 12 | 7
Cc1ccc(NC(=O)CSc2nnc(Cc3cccn3C)n2-c2ccc(F)cc2)c(C)c1 | 3.8 | 61.6* | 1.7 | 0.5 | 13 | 7
Cc1ccc(S(=O)(=O)N/N=C\C=C\c2ccccc2)cc1 | 5.6 | 83.4* | -0.6 | -0.1 | 17 | 9
CCOc1ccc(N2C(=O)C3Sc4[nH]c(=O)sc4C(c4ccc(OC)c(OC)c4)C3C2=O)cc1 (configuration not stated) | · | · | · | · | · | 7
O=C1c2cccnc2Oc2ccc(Cl)cc2N1Cc1ccc(F)cc1 | -8.4 | -0.6 | 17.4 | 2.4 | 12 | 8
Cn1c(CN2CCOCC2)nnc1SCC(=O)NC1CCCCC1 | -4.7 | -7.4 | 16.9 | 0.9 | 19 | 33
Nc1nc(NCCCN2CCOCC2)nc(Nc2cccc(F)c2)c1[N+](=O)[O-] | · | · | · | · | · | 13
O=C(Oc1cccc(Br)c1)c1cccnc1 | -12.7 | -5.0 | 1.1 | 0.4 | 14 | 35
COc1ccc(/C=C/C(=O)OCC(=O)c2ccc3c(c2)NC(=O)CO3)cc1 | · | · | · | · | · | 6
CC1CCC(C(C)C)C(OC(=O)C[n+]2cc(-c3ccc(Cl)cc3)n3c2CCC3)C1 (configuration not stated) | · | · | · | · | · | 7
Cc1ccc(C(=O)N2CCN(C(=O)c3ccc(C)cc3)C2)cc1 | -3.1 | 1.1 | 8.5 | 0.9 | 13 | 13
COc1cccc(OCCCN2CCCCC2)c1 | 5.4 | 95.6* | 0.5 | 0.2 | 20 | 33
SMILES | PKD1 inh | Lmaj promast | ABCG2 inh | ABCB1 block | GSH fluor | Avidin fluor
Cc1cccc(OCC(=O)N2CCC(N3CCCCCC3)CC2)c1 | 11.3 | 92.2* | 0.9 | 0.5 | 5 | 17
CC(C)n1c(NCc2nc3ccccc3n2C)nc2ccccc21 | -7.4 | 60.5* | 21.7 | 0.9 | 29 | 15
Cc1cc(-c2csc(NC(=O)c3ccc(=O)[nH]c3)n2)c(C)n1Cc1ccccc1 | -8.4 | -8.6 | 0.0 | 0.3 | 18 | 10
CCOc1ccc(C(CC(=O)O)NC(=O)c2cccs2)cc1OC (configuration not stated) | 6.2 | -4.5 | 0.9 | 0.3 | 52 | 10
CC(C)(Oc1ccc(CCNC(=O)c2ccc(-c3ccccc3)o2)cc1)C(=O)O | -0.1 | -8.2 | 8.0 | 0.3 | 20 | 13
CC1CCCN(CCCCOc2cccc(Br)c2)C1 (configuration not stated) | -12.7 | 99.1* | 0.2 | 0.3 | 5 | 13
COc1ccc(OC)c(C2NC(=O)c3sc(=S)n(-c4ccccc4)c3N2)c1 (configuration not stated) | -8.1 | 1.2 | 8.4 | 1.4 | 19 | 15
CCOc1cc(NC(=S)Nc2ccccc2OC)c(OCC)cc1NC(=O)c1ccccc1C | -0.3 | 97.0* | 7.1 | 2.1 | 27 | 10
Cc1cccc(NC(=S)N=Nc2c(O)[nH]c3ccccc23)c1 | -4.6 | 97.0* | -10.3 | -4.4 | 8 | 5
CCCCC(=O)NS(=O)(=O)c1ccc(N=NN(CC)CC)cc1 | -1.3 | -6.2 | 0.3 | 0.0 | 10 | 10
COCc1cc(C)nc(OCC(=O)N/N=C/c2ccccc2)c1C#N | -6.2 | 1.1 | 17.7 | -0.5 | 12 | 9
COc1cccc(/C=C/C(=O)c2ccc(NS(=O)(=O)c3ccc(C)cc3)cc2)c1 | 1.0 | 99.4* | 19.5 | 0.5 | 10 | 8
COC(=O)c1cc2c(ccn2-c2ccc(F)cc2)n1Cc1ccc(OC)cc1 | -13.9 | 99.1* | 1.6 | · | 9 | 16
CN(C)C(=O)c1c(C(F)(F)F)nn(C)c1Cl | 1.0 | 0.1 | 7.5 | 0.9 | 11 | 11
O=C(COc1cccnc1[N+](=O)[O-])c1c[nH]c2ccccc12 | · | · | · | · | · | 3
O=C(C1CCN(C2CCN(Cc3ccc4c(c3)CCO4)CC2)CC1)N1CCOCC1 | -2.5 | 30.0 | -3.5 | -1.5 | 13 | 1
O=C(NCCN1CCOCC1)C(Sc1ccccc1)c1ccccc1 (configuration not stated) | · | · | · | · | · | 10
O=C(Oc1ccccc1C(=O)N1CCOCC1)c1ccc(F)cc1 | · | · | · | · | · | 5
O=[N+]([O-])c1ccc(Sc2nccn2Cc2ccccc2)c([N+](=O)[O-])c1 | 1.6 | 100.7* | 2.2 | 1.2 | 18 | 8
COc1ccc(NC(=O)c2cccc(-n3c(C)ccc3C)c2)c(OC)c1 | -5.0 | 63.2* | 4.2 | 0.2 | 4 | 8
CCOC(=O)c1csc(NC(=O)c2cc3ccccc3o2)n1 | · | · | · | · | · | 6
Cc1cccc(Cn2cnc3c(nnn3Cc3ccc(F)cc3)c2=O)c1 | -4.1 | 1.2 | 4.4 | 1.9 | 15 | 10
O=C(/C=C/c1ccc(N2CCC(c3ccccc3)=N2)cc1)c1ccccc1 | -10.4 | -13.5 | 81.2* | 75.0* | 172* | 28
